Source: PubChem (several laboratories)
Rows were chosen to be rich in hits. Some 1.4% of all compounds tested hit in one or more screens of this group.
CTSL1 counter = Fasciola hepatica cathepsin L1 inhibitors, primary screen, counter-screen for PFM18AAP inhibitor project, biochemical, QFRET, fluorogenic peptide substrate. recombinant F. hepatica cathepsin L1, Z-Leu-Arg-MCA fluorescence. inhibition, % at 5.96 µM. 300,000 tested, 0.49% active. AID 1906, 2009;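 active = inhibition above the mean of all tested compounds plus 3 SD, set per screening campaign, cut at about 17% in these data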;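 note: 0% = plate median of test compound wells and 100% = 1 µM Z-Phe-Ala-diazomethylketone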
HKDC1 inh = HKDC1 hexokinase inhibitors, primary screen, biochemical, fluorescence, uHTS. Q2TB90. recombinant HKDC1, G6PDH/diaphorase resazurin coupled fluorescence. inhibition, % at 20 µM. 340,000 tested, 0.16% active;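 active = inhibition above about 35% when tested at 20 µM, limit read from the data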;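 note: plate controls were DMSO wells with enzyme for no effect and DMSO wells lacking enzyme for full effect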
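test system = in-house recombinant HK5 (HKDC1) enzyme | amount = HKDC1 at 5 µg/mL | control set = DMSO-enzyme wells negative, buffer-substituted wells positive | compound = one dose of 20 µM, 1% DMSO | schedule = reaction time 90 min, room temperature, protected from light | technique = resorufin fluorescence at 613 nm | reagent = glucose with 1 mM ATP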
Diaphorase act = compounds boosting diaphorase resazurin reduction – biochemical, uHTS, resorufin fluorescence, counter-screen for diaphorase-coupled primary assays, primary screen; Diaphorase/resazurin coupled assay, 16 min; stronger effect = higher value; 1 = vehicle wells, 0 = NADH-free wells; activation factor at 20 µM; AID 1229, 2008; 190,000 tested, 0.005% active;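 active = diaphorase activity raised at least twofold by the compound at 20 µM; inactive = activation factor below 2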
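Material: bacterial diaphorase enzyme (C. kluyveri); amount: enzyme 0.07 U/mL final; reagent: NADH substrate 0.114 mM plus resazurin dye 0.1 mM, final; doses: single compound dose of 20 µM, 1% DMSO final; timing: 16 min enzyme reaction, ambient temperature; measured by: fluorescence of resorufin, 544 nm excitation, 590 nm emission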
Diaphorase inh = diaphorase inhibitors and chemical oxidizers, primary screen, counter-screen for diaphorase-coupled primary assays, biochemical, uHTS, resorufin fluorescence; diaphorase resazurin-to-resorufin fluorescence, NADH, 16 min; bacterial (C. kluyveri) enzyme, not human; inhibition, % at 20 µM; 190,000 tested, 0.69% active; AID 1217, 2008;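 active = primary screen inhibition at 20 µM above a set limit, cut at about 50% in these data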;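 note: plate controls were DMSO with full reaction for no effect and wells lacking NADH for full effect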
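Test system: Clostridium kluyveri diaphorase enzyme / Quantity: diaphorase at 0.14 U/mL in enzyme working solution / Incubation: 16-min room-temperature incubation before reading / Benchmarks: NADH-free wells as positive control, DMSO-only neutral wells / Signal: resorufin fluorescence 544/590 nm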
ATG4B inh = ATG4B protease inhibitors, primary screen, biochemical, fluorescence, uHTS. ATG4B cleavage of LC3-PLA2, NBD-HPC fluorescence, 1 h. inhibition, % at 8.33 µM. Cysteine protease ATG4B (Homo sapiens), Q9Y4P1. 340,000 tested, 0.51% active; in the data active = inhibition above about 40%
Target sequence (Q9Y4P1 whole entry, looked up): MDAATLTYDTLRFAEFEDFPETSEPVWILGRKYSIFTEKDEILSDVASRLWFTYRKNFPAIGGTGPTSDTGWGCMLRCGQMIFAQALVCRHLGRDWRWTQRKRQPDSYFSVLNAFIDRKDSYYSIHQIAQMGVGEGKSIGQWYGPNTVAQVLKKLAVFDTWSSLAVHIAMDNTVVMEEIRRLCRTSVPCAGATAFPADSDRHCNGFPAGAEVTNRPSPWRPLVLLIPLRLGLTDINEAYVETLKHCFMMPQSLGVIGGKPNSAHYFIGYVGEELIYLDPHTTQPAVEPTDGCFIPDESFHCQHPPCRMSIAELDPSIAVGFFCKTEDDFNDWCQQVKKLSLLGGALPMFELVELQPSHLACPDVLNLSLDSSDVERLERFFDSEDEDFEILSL
* marks the source's active call; other numbers are inactive results; / = no result shown.

SMILES | CTSL1 counter | HKDC1 inh | Diaphorase act | Diaphorase inh | ATG4B inh
CC(C)c1ccc(/C=C2\SC(=O)N(CC(=O)NC3C=CS(=O)(=O)C3)C2=O)cc1 (stereo not given) | 3.4 | 3.2 | / | / | 11.7
C=CCOc1ccc(C(=O)c2ccccc2)c(OCC(=O)NC2(C#N)CCCC2)c1 | 17.7* | 1.6 | / | / | 6.6
O=C(COC(=O)c1ccc2c(c1[N+](=O)[O-])C(=O)c1ccccc1C2=O)NC1CC1 | 21.4* | 24.9 | 0.7 | 27.3 | -14.4
O=C(OCc1ccccc1)N1CCC2CC1c1cc(NCCc3ccccc3)ccc12 (stereo not given) | / | 3.5 | / | / | -1.3
Cc1ccc2nc(N3CCN(c4ccccc4F)CC3)c(C=O)c(=O)n2c1 | -0.9 | 2.6 | 0.5 | 53.2* | 5.1
Nc1cccc2cnccc12 | 2.1 | 4.8 | 0.5 | 54.1* | -6.8
CC(=O)N1CCc2c(sc(NC(=O)c3cccc(N4C(=O)CCC4=O)c3)c2C(N)=O)C1 | 25.2* | 8.0 | / | / | 11.4
Oc1ccc(F)c2cccnc12 | 3.1 | 9.6 | 0.5 | 50.5* | 7.9
CC(=O)c1cccc(NC(=S)NNC(=O)c2ccc(C)c([N+](=O)[O-])c2)c1 | 7.7 | 0.6 | 0.7 | 25.4 | 14.0
COc1ccc(NC(=O)CN(c2ccc([N+](=O)[O-])cc2)S(=O)(=O)c2ccccc2)cc1 | 1.0 | 4.7 | 0.9 | 9.2 | -8.5
O=C(CCNC(=O)c1ccc(Cl)cc1)NCc1ccco1 | / | -3.0 | / | / | -1.9
CCn1c(=O)c(-[n+]2ccccc2)c(O)c2ccccc21 | 1.5 | -4.9 | 0.5 | 53.3* | -3.7
Cc1nc2oc3c(NCC4CCCO4)ncnc3c2c2c1COC(C)(C)C2 (stereo not given) | -1.7 | 17.7 | 0.8 | 17.5 | -2.5
Cc1ccc2c(c1)c1c3n2CCCNC3CCC1 (stereo not given) | 5.8 | -5.2 | 1.1 | -5.8 | 4.3
Cc1cc(Cl)ccc1OCC(=O)OCC(=O)N1CCC(C(N)=O)CC1 | / | 1.6 | / | / | -14.4
Cc1ccc(CCNC(=O)c2cc(S(=O)(=O)N3CCOCC3)cn2C)cc1 | 67.2* | -4.6 | / | / | -11.2
Cc1ccnc2nc(C(=O)OCC(=O)N(CC(C)C)C3CCS(=O)(=O)C3)nn12 (stereo not given) | / | -8.8 | / | / | 1.7
CC(C)c1ccc(NC(=O)C2CCC(CNC(=O)[C@@H]3Cc4ccccc4CN3)CC2)cc1 (stereo not given in full) | -3.5 | -2.8 | / | / | -5.5
O=C(NCc1ccccc1Cl)C(=O)NCC1OCCCN1S(=O)(=O)c1cccs1 (stereo not given) | 2.6 | -3.7 | / | / | 3.6
O=C(NNC(=O)c1cccs1)c1cccnc1 | 1.4 | -6.8 | / | / | -8.3
Cc1cc(-c2ccc(N=Nc3c(S(=O)(=O)O)cc4cc(S(=O)(=O)O)cc(N)c4c3O)c(C)c2)ccc1N=Nc1c(S(=O)(=O)O)cc2cc(S(=O)(=O)O)cc(N)c2c1O | 27.2* | / | / | / | /
CCCCNC(=O)Oc1c(Br)cc2sc(=O)oc2c1Br | 22.8* | / | / | / | /
Cc1cc(C)c(C(N)=O)c(Nc2cccc3ccccc23)n1 | -1.6 | -2.8 | 0.1 | 91.4* | -1.1
COc1ccc(/C=N/Nc2nncc3ccccc23)cc1 | 52.5* | -2.4 | 1 | 0.8 | -6.4
Cc1ccc(N2CC(=O)Nc3c(sc4nc(C)cc(C)c34)C2=O)cc1 | 28.5* | -4.4 | / | / | -4.8
SMILES | CTSL1 counter | HKDC1 inh | Diaphorase act | Diaphorase inh | ATG4B inh
Cc1ccc(S(=O)(=O)CCC(=O)c2cccc([N+](=O)[O-])c2)cc1 | 19.5* | 4.2 | / | / | -3.4
COc1ccccc1NC(=O)CC(c1ccc(F)cc1)c1ccco1 (stereo not given) | 21.4* | 1.6 | / | / | 0.1
CCc1ccccc1NC(=O)C1C(c2ccccc2)C1(Cl)Cl (stereo not given) | 1.6 | 3.3 | 0.9 | 12.4 | 9.8
O=C(CCN1CCOCC1)N/N=C/c1cc(Br)cc(Br)c1O | 0.6 | -18.0 | 0.4 | 62.6* | -5.7
Cc1cccc(CCNS(=O)(=O)c2ccc3c(c2)NC(=O)C(C)S3)c1 (stereo not given) | 0.6 | 1.4 | / | / | -16.1
CS(=O)(=O)c1ccc2nc(NC(=O)CCNC(=O)c3ccc(Cl)cc3)sc2c1 | / | -2.4 | / | / | -1.5
COc1ccc2nc3cccc(OC)c3nc2c1 | 19.1* | 7.9 | 0.8 | 23.1 | -8.9
Cc1occc1-c1nnc(SCC(=O)c2cc3ccccc3oc2=O)o1 | 6.0 | -2.1 | 0.5 | 51.0* | 11.4
N#Cc1nc(N2CCCC2)nc(N2CCCC2)n1 | 56.0* | 1.4 | 1.1 | -8.4 | 0.7
O=C1c2cc(Br)ccc2N(Cc2ccc(Br)cc2)S(=O)(=O)C1c1cc(Cl)c(Cl)cc1[N+](=O)[O-] (stereo not given) | / | 1.5 | / | / | 68.2*
COc1ccc(N(C(=O)c2ccco2)C(C(=O)NC2CCCCC2)c2cccs2)cc1OC (stereo not given) | -0.4 | -7.0 | 0.9 | 13.0 | -12.8
Cc1c(C(=O)NNC(=S)NCc2ccc(Cl)cc2)oc2ccccc12 | 4.9 | -2.5 | / | / | 37.8
C#CC(=O)N(c1cc(OC)ccc1OC)C(C(=O)NC1CCCC1)c1cccs1 (stereo not given) | 34.2* | 24.3 | 0.9 | 5.9 | -0.7
Cc1cc(O)c(C=Nc2ccc(Cl)cn2)c(=O)o1 | 4.5 | -8.5 | 0.9 | 9.7 | 1.4
O=C(/C=C/c1ccc(-c2ccccc2)o1)c1ccccc1 | 64.3* | 8.7 | 0.8 | 23.9 | -3.7
O=C(O)COc1ccccc1C(Nc1ccccn1)c1cc(Cl)c2cccnc2c1O (stereo not given) | 0.2 | -10.2 | 0.5 | 51.1* | 15.0
Cc1ccc2oc(=O)c3cnn(CC(=O)N4CCCCC4C)c3c2c1 (stereo not given) | 13.5 | -12.4 | 0.9 | 12.8 | -3.3
CCN(CC)CCNC(=O)c1cn(CC)c2cc(N3CCN(C)CC3)c(F)cc2c1=O | -1.9 | -1.3 | / | / | -0.2
COc1ccc(N/C=C2\CCc3ccccc3C2=O)cc1 | -0.4 | 33.2 | 0.1 | 89.8* | 13.4
CCN(CC)CCN(C(=O)CCS(=O)(=O)c1ccccc1)c1nc2cc(C)cc(C)c2s1 | 34.4* | 5.0 | / | / | -7.9
COC(C[C@H]1O[C@@H]1C(=O)[C@H](C)OCc1ccccc1)OC | 73.7* | -5.4 | / | / | 4.4
CC(C)OC(=O)CN1C(=O)S/C(=C/c2ccc(N3CCCCC3)o2)C1=O | 17.4* | -2.4 | 0.7 | 34.3 | -7.0
CCCCn1c(N)c(N(CCOC)C(=O)CSc2n[nH]c(-c3ccc(OC)cc3)n2)c(=O)[nH]c1=O | 1.4 | -0.2 | / | / | -1.0
Oc1oc(-c2ccccc2)nc1C=Nc1ccccc1 | 3.5 | -7.3 | 0.9 | 7.3 | 4.5
CNc1cc(=O)n(C)c(=O)n1-c1ccccc1 | 31.2* | -4.2 | / | / | -1.5
Cc1ccccc1CNC(=O)c1cc(COc2ccc(F)cc2F)on1 | 7.3 | -2.5 | 0.7 | 32.7 | 33.0
